What was measured:
Format in all cases: functional
Conditions in all cases: read-out: GI
[1] = test system: HL-60(TB); experiment: Growth inhibition of human HL-60(TB) cells at 10 uM incubated for 48 hrs by sulforhodamine B assay relative to control
In short: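 NCI-60 one-dose screen: same culture, 48 h drug exposure and SRB read-out. Reported as percent growth relative to no-drug control and to time-zero cell number; 0–100 means growth inhibition, below 0 means lethality.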

[2] = test system: K562; experiment: Growth inhibition of human K562 cells at 10 uM incubated for 48 hrs by sulforhodamine B assay relative to control
In short: (§1)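 NCI-60 single-dose screen. Cells were grown in RPMI 1640 with 5% FBS and 2 mM L-glutamine and plated 24 h before drug addition. Compound was added at one concentration in DMSO-derived medium and incubated for 48 h at 37 °C in 5% CO2. Read-out was SRB protein stain at 515 nm. Result is percent growth versus the no-drug control and the time-zero cell count; values below 0 indicate lethality.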

[3] = test system: MOLT-4; experiment: Growth inhibition of human MOLT-4 cells at 10 uM incubated for 48 hrs by sulforhodamine B assay relative to control
In short: (§2)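 NCI one-dose screen. Cells grown in RPMI 1640 with 5% FBS and 2 mM L-glutamine, plated and incubated 24 h at 37 °C, 5% CO2. DMSO-dissolved drug added, then 48 h further incubation. Adherent cells fixed with cold TCA, suspension cells fixed after settling. Stained with 0.4% SRB, absorbance read at 515 nm. Reported as percent growth relative to no-drug control and time-zero cell number.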

[4] = test system: SR; experiment: Growth inhibition of human SR cells at 10 uM incubated for 48 hrs by sulforhodamine B assay relative to control; in short: as §2
[5] = test system: EKVX; experiment: Growth inhibition of human EKVX cells at 10 uM incubated for 48 hrs by sulforhodamine B assay relative to control; in short: as §1
[6] = test system: HOP-92; experiment: Growth inhibition of human HOP-92 cells at 10 uM incubated for 48 hrs by sulforhodamine B assay relative to control; in short: as §1
[7] = test system: NCI-H226; experiment: Growth inhibition of human NCI-H226 cells at 10 uM incubated for 48 hrs by sulforhodamine B assay relative to control; in short: as §2
[8] = test system: NCI-H23; experiment: Growth inhibition of human NCI-H23 cells at 10 uM incubated for 48 hrs by sulforhodamine B assay relative to control; in short: as §2
[9] = test system: NCI-H322M; experiment: Growth inhibition of human NCI-H322M cells at 10 uM incubated for 48 hrs by sulforhodamine B assay relative to control; in short: as §2
[10] = test system: NCI-H460; experiment: Growth inhibition of human NCI-H460 cells at 10 uM incubated for 48 hrs by sulforhodamine B assay relative to control; in short: as §2
[11] = test system: COLO 205; experiment: Growth inhibition of human COLO 205 cells at 10 uM incubated for 48 hrs by sulforhodamine B assay relative to control; in short: as §1
[12] = test system: SW-620; experiment: Growth inhibition of human SW-620 cells at 10 uM incubated for 48 hrs by sulforhodamine B assay relative to control
In short: (§3)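 NCI one-dose screen across a 59-line panel. Cells were grown in RPMI 1640 with 5% FBS and 2 mM L-glutamine, plated and pre-incubated 24 h, then exposed to drug for 48 h at 37 °C, 5% CO2. Adherent cells were fixed with cold TCA (10% final), stained with 0.4% SRB in 1% acetic acid and read at 515 nm. Result is percent growth relative to no-drug control and time-zero cell count.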

[13] = test system: SF-268; experiment: Growth inhibition of human SF-268 cells at 10 uM incubated for 48 hrs by sulforhodamine B assay relative to control; in short: as §2
[14] = test system: SF-295; experiment: Growth inhibition of human SF-295 cells at 10 uM incubated for 48 hrs by sulforhodamine B assay relative to control; in short: as §2
[15] = test system: SNB-19; experiment: Growth inhibition of human SNB-19 cells at 10 uM incubated for 48 hrs by sulforhodamine B assay relative to control; in short: as §2
[16] = test system: SNB-75; experiment: Growth inhibition of human SNB-75 cells at 10 uM incubated for 48 hrs by sulforhodamine B assay relative to control; in short: as §2
[17] = test system: U-251; experiment: Growth inhibition of human U-251 cells at 10 uM incubated for 48 hrs by sulforhodamine B assay relative to control; in short: as §3
[18] = test system: LOX IMVI; experiment: Growth inhibition of human LOX IMVI cells at 10 uM incubated for 48 hrs by sulforhodamine B assay relative to control; in short: as §1
[19] = test system: Malme-3M; experiment: Growth inhibition of human Malme-3M cells at 10 uM incubated for 48 hrs by sulforhodamine B assay relative to control; in short: as §2
[20] = test system: M14; experiment: Growth inhibition of human M14 cells at 10 uM incubated for 48 hrs by sulforhodamine B assay relative to control; in short: as §1
[21] = test system: MDA-MB-435; experiment: Growth inhibition of human MDA-MB-435 cells at 10 uM incubated for 48 hrs by sulforhodamine B assay relative to control; in short: as §1
[22] = test system: SK-MEL-2; experiment: Growth inhibition of human SK-MEL-2 cells at 10 uM incubated for 48 hrs by sulforhodamine B assay relative to control; in short: as §2
[23] = test system: UACC-62; experiment: Growth inhibition of human UACC-62 cells at 10 uM incubated for 48 hrs by sulforhodamine B assay relative to control; in short: as §3
[24] = test system: IGROV-1; experiment: Growth inhibition of human IGROV-1 cells at 10 uM incubated for 48 hrs by sulforhodamine B assay relative to control; in short: as §1
[25] = test system: OVCAR-3; experiment: Growth inhibition of human OVCAR-3 cells at 10 uM incubated for 48 hrs by sulforhodamine B assay relative to control; in short: as §2
[26] = test system: OVCAR-4; experiment: Growth inhibition of human OVCAR-4 cells at 10 uM incubated for 48 hrs by sulforhodamine B assay relative to control; in short: as §2
[27] = test system: OVCAR-5; experiment: Growth inhibition of human OVCAR-5 cells at 10 uM incubated for 48 hrs by sulforhodamine B assay relative to control; in short: as §2
[28] = test system: OVCAR-8; experiment: Growth inhibition of human OVCAR-8 cells at 10 uM incubated for 48 hrs by sulforhodamine B assay relative to control; in short: as §2
[29] = test system: NCI/ADR-RES; experiment: Growth inhibition of human NCI/ADR-RES cells at 10 uM incubated for 48 hrs by sulforhodamine B assay relative to control; in short: as §2
[30] = test system: UO-31; experiment: Growth inhibition of human UO-31 cells at 10 uM incubated for 48 hrs by sulforhodamine B assay relative to control; in short: as §3
[31] = test system: PC-3; experiment: Growth inhibition of human PC-3 cells at 10 uM incubated for 48 hrs by sulforhodamine B assay relative to control; in short: as §2
[32] = test system: MCF7; experiment: Growth inhibition of human MCF7 cells at 10 uM incubated for 48 hrs by sulforhodamine B assay relative to control; in short: as §1
[33] = test system: MDA-MB-231; experiment: Growth inhibition of human MDA-MB-231 cells at 10 uM incubated for 48 hrs by sulforhodamine B assay relative to control; in short: as §1
[34] = test system: Hs-578T; experiment: Growth inhibition of human HS-578T cells at 10 uM incubated for 48 hrs by sulforhodamine B assay relative to control; in short: as §1
[35] = test system: BT-549; experiment: Growth inhibition of human BT-549 cells at 10 uM incubated for 48 hrs by sulforhodamine B assay relative to control; in short: as §1
[36] = test system: MDA-MB-468; experiment: Growth inhibition of human MDA-MB-468 cells at 10 uM incubated for 48 hrs by sulforhodamine B assay relative to control; in short: as §1

Work on `COc1cc2nc(-c3ccc(Cl)cc3)cc(OCCCN3CCCCC3)c2cc1OC` yielded an inhibition of growth at 10 µM [1] of 62%, an inhibition of growth at 10 µM [2] of 62% and an inhibition of growth at 10 µM [3] of 62%. It also gave an inhibition of growth at 10 µM [4] of 62%, an inhibition of growth at 10 µM [5] of 62% and an inhibition of growth at 10 µM [6] of 62%. For the same molecule, the inhibition of growth at 10 µM [7] was 62%, the inhibition of growth at 10 µM [8] was 62% and the inhibition of growth at 10 µM [9] was 62%. It also gave an inhibition of growth at 10 µM [10] of 62%, an inhibition of growth at 10 µM [11] of 62% and an inhibition of growth at 10 µM [12] of 62%. The inhibition of growth at 10 µM [13] was 62%, the inhibition of growth at 10 µM [14] was 62% and the inhibition of growth at 10 µM [15] was 62%. It also gave an inhibition of growth at 10 µM [16] of 62%, an inhibition of growth at 10 µM [17] of 62% and an inhibition of growth at 10 µM [18] of 62%. For the same molecule, the inhibition of growth at 10 µM [19] was 62%, the inhibition of growth at 10 µM [20] was 62% and the inhibition of growth at 10 µM [21] was 62%. The inhibition of growth at 10 µM [22] was 62%, the inhibition of growth at 10 µM [23] was 62% and the inhibition of growth at 10 µM [24] was 62%. It also gave an inhibition of growth at 10 µM [25] of 62%, an inhibition of growth at 10 µM [26] of 62% and an inhibition of growth at 10 µM [27] of 62%. For the same molecule, the inhibition of growth at 10 µM [28] was 62%, the inhibition of growth at 10 µM [29] was 62% and the inhibition of growth at 10 µM [30] was 62%. For the same molecule, the inhibition of growth at 10 µM [31] was 62%, the inhibition of growth at 10 µM [32] was 62% and the inhibition of growth at 10 µM [33] was 62%. For the same molecule, the inhibition of growth at 10 µM [34] was 62%, the inhibition of growth at 10 µM [35] was 62% and the inhibition of growth at 10 µM [36] was 62%.
`COc1cc2nc(-c3ccc(Cl)cc3)cc(OCCN3CCCCC3)c2cc1OC` showed an inhibition of growth at 10 µM [1] of 3%, an inhibition of growth at 10 µM [2] of 3% and an inhibition of growth at 10 µM [3] of 3%. The inhibition of growth at 10 µM [4] was 3%, the inhibition of growth at 10 µM [5] was 3% and the inhibition of growth at 10 µM [6] was 3%. For the same molecule, the inhibition of growth at 10 µM [7] was 3%, the inhibition of growth at 10 µM [8] was 3% and the inhibition of growth at 10 µM [9] was 3%. It also gave an inhibition of growth at 10 µM [10] of 3%, an inhibition of growth at 10 µM [11] of 3% and an inhibition of growth at 10 µM [12] of 3%. The inhibition of growth at 10 µM [13] was 3%, the inhibition of growth at 10 µM [14] was 3% and the inhibition of growth at 10 µM [15] was 3%. The inhibition of growth at 10 µM [16] was 3%, the inhibition of growth at 10 µM [17] was 3% and the inhibition of growth at 10 µM [18] was 3%. The inhibition of growth at 10 µM [19] was 3%, the inhibition of growth at 10 µM [20] was 3% and the inhibition of growth at 10 µM [21] was 3%. It also gave an inhibition of growth at 10 µM [22] of 3%, an inhibition of growth at 10 µM [23] of 3% and an inhibition of growth at 10 µM [24] of 3%. The inhibition of growth at 10 µM [25] was 3%, the inhibition of growth at 10 µM [26] was 3% and the inhibition of growth at 10 µM [27] was 3%. The inhibition of growth at 10 µM [28] was 3%, the inhibition of growth at 10 µM [29] was 3% and the inhibition of growth at 10 µM [30] was 3%. It also gave an inhibition of growth at 10 µM [31] of 3%, an inhibition of growth at 10 µM [32] of 3% and an inhibition of growth at 10 µM [33] of 3%. For the same molecule, the inhibition of growth at 10 µM [34] was 3%, the inhibition of growth at 10 µM [35] was 3% and the inhibition of growth at 10 µM [36] was 3%.

Reference: ChEMBL document CHEMBL4732237, “Discovery of 4-alkoxy-2-aryl-6,7-dimethoxyquinolines as a new class of topoisomerase I inhibitors endowed with potent in vitro anticancer activity” (2021)
